PGC1a acetyl inh – PGC1a acetylation modulation, inhibitor mode | U2OS PGC1a acetylation, AlphaScreen anti-acetyl-lysine; with virally co-expressed GCN5 acetyltransferase | inhibition, % at 15.6 µM | 350,000 compounds, 0.17% hits | AID 651687;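 active means every replicate shows inhibition of at least 40%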;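 further: 0% = neutral control wells and 100% = positive control wells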
rRNA inh HTS – inhibits bacterial ribosomal RNA function over humanized ribosomes. E. coli WT GFP vs humanized-ribosome RFP mutants, fluorescence, 24 h; active compounds read low; DMSO median 0, no signal -100. GFP signal change (wild-type ribosome), % (test concentration not listed). 350,000 compounds, 1.6% hits. AID 720706;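 active means significant combined selectivity score with lowered wild-type GFP, culture density cut under 30%, mutant RFP and density less affected; inactive means any of these conditions unmet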
ARNT-TACC3 inh – ARNT/TACC3 interaction disruption; AID 623870; inhibition, % at 9.99 µM; 390,000 compounds, 0.66% hits; AlphaScreen His-ARNT PAS-B/GST-TACC3 binding, luminescence; TACC3 fragment carries E629A point mutation;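 active means mean inhibition of replicates at least 50% and at least half of replicates each reaching 50%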;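 further: 0% = complete ARNT plus TACC3 wells and 100% = ARNT alone without TACC3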
Casp6 inh – blocks human caspase-6 cleavage activity; P55212; purified caspase-6, Z-VEID-R110 cleavage fluorescence; inhibition, % at 12.5 µM; 350,000 compounds, 0.53% hits;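 active means mean inhibition across replicates at least about 35%, with every replicate also reaching that limit, limit read from the data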;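 further: 0% = median of neutral control wells and 100% = no fluorescence left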
Target sequence (P55212 24-179 limits assumed): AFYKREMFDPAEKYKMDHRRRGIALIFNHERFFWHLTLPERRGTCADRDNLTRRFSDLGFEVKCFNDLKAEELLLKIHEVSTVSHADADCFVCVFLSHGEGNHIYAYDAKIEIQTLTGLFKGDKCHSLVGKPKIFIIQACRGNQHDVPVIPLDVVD
Target sequence (P55212 194-293 limits assumed): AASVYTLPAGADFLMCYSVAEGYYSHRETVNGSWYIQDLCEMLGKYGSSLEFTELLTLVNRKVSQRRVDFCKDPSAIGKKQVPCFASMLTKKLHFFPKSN
ERAP1 HTS inh – blocks human ERAP1 aminopeptidase activity | Q9NZ08 | recombinant ERAP1, Leu-AMC fluorescence, 60 min | inhibition, % at 10.7 µM | 340,000 compounds, 0.15% hits | AID 652197;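 active means mean replicate inhibition of at least 30%, or all replicates individually reaching that 30% level; inactive means mean below 30% and not every replicate reaching it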;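 further: 0% = neutral control wells and 100% = L-leucinethiol positive control wells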
S100A4 inh HTS – S100A4-myosin IIA interaction inhibition; S100A4/TAMRA-MyoIIA peptide fluorescence polarization; AID 652163; 360,000 compounds, 0.14% hits; inhibition, % at 10.7 µM;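 active means mean inhibition of at least 70% across replicates, with every replicate also reaching that level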
Target sequence (P26447 whole entry, looked up): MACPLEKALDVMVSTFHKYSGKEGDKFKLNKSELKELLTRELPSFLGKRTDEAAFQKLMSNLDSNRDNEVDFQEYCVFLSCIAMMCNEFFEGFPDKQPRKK
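Material: S100A4 monomer (human). Medium: Calcium-containing HEPES buffer, pH 7.2. Probe or stimulus: labelled myosin peptide probe, 5 nM. Compound dosing: one concentration per compound. Timing: polarization read 5 min after assay mix addition, stable 5–60 min. Benchmarks: DMSO as neutral control, TFP as positive control.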
The depositor's hits bear a star; . = no result shown. A selection: hits, their analogues and other compounds. The true share with any hit is near 2.4%.

SMILES	PGC1a acetyl inh	rRNA inh HTS	ARNT-TACC3 inh	Casp6 inh	ERAP1 HTS inh	S100A4 inh HTS
Cc1ccc(C(=O)COC(=O)C2CC3CCCC(C2)C3=O)cc1[N+](=O)[O-] (stereo not drawn)	-1.6	3.6	0.8	2.5	1.5	140.4*
O=C(O)c1cc(N2C(=O)C=CC2=O)cc(N2C(=O)C=CC2=O)c1	10.5	7.2	-9.9	61.0*	24.1	6.5
CNC[C@@H]1Oc2ccc(NS(=O)(=O)c3ccc(Cl)cc3)cc2CC(=O)N([C@@H](C)CO)C[C@@H]1C	-4.4	3.2	21.6	-0.3	3.4	-1.7
O=C(Nc1ccc(NC(=O)C2CC2)cc1)c1cccs1	.	-4.1	-0.1	59.2*	-2.5	0.4
O=C1CC(C(=O)N2CCN(c3ccccn3)CC2)CN1Cc1ccccc1Cl (stereo not drawn)	0.4	6.4	0.5	0.1	-1.2	185.0*
CN(C)CCN(C(=O)c1cccc(Cl)c1)c1nc2c(Cl)cccc2s1	-3.5	.	.	.	.	.
Cc1ccn2c(Nc3ccccc3)c(-c3ccccn3)nc2c1	12.4	6.6	42.8	-2.5	0.4	-4.1
COc1cccc(NC(=O)CN(C)C(=O)c2cccc(S(=O)(=O)N3CCN(c4ccccc4)CC3)c2)c1	.	-28.9*	.	0.9	-1.4	-6.4
C[C@@H]1CN(C)C(=O)c2cccc(N(C)C)c2O[C@@H]1CN(C)C(=O)OC(C)(C)C	.	-2.3	.	.	.	.
C[C@@H]1CCCCO[C@@H](CN(C)C(=O)NC2CCCCC2)[C@H](C)CN([C@@H](C)CO)C(=O)c2cc(NC(=O)Nc3ccc(C(F)(F)F)cc3)ccc2O1	5.9	0.4	-2.8	1.1	-1.3	0.8
O=C(O)Cc1cccc(=O)c(O)c1C(=O)O	3.5	.	93.2*	.	.	.
CCCN(CC(=O)Nc1ccc(Cl)cc1Cl)Cc1cc(=O)n2ccsc2n1	9.7	-45.5*	5.7	0.8	1.3	-12.0
O=C(C[C@@H]1C[C@@H]2c3cc(NC(=O)NC4CCCC4)ccc3O[C@@H]2[C@@H](CO)O1)NCc1ccc(Cl)cc1	-10.4	0.2	-3.5	0.3	-0.4	-1.1
C(=C\c1ccccc1)/CSc1nnc(-c2ccccn2)n1Cc1ccco1	.	-7.0	8.5	0.7	1.8	-1.6
CCCC#Cc1ccc([C@H]2[C@@H](CO)N3CCCCN(S(C)(=O)=O)C[C@H]23)cc1	-0.3	1.3	-6.4	-1.4	-0.2	-1.4
CCc1nc(N)nc(N)c1-c1ccc(Cl)cc1	48.1*	.	-5.6	-3.7	-0.5	2.4
COC(=O)C1=CN(Cc2ccc(OC)cc2)C=C(C(=O)OC)C1c1ccsc1	-7.9	-22.1*	-18.8	-2.6	-29.8	-5.2
C[C@@H]1CCCCO[C@@H](CN(C)CC2CCCCC2)[C@@H](C)CN([C@H](C)CO)C(=O)c2cc(NC(=O)Cc3ccccc3)ccc2O1	3.1	5.2	-11.0	0.4	1.0	10.5
COc1ccc(NC(=O)N(C)C[C@@H]2OCc3ccccc3-c3c(n(C)c4ccccc34)C(=O)N([C@@H](C)CO)C[C@H]2C)cc1	-6.9	2.3	-5.6	-0.6	-0.7	9.3
C[C@@H]1CN([C@H](C)CO)S(=O)(=O)c2ccc(C3=CCCCC3)cc2O[C@@H]1CN(C)Cc1cncnc1	11.7	5.0	4.8	-0.9	2.7	106.5*
Cc1cc(O)c2c(c1O)C(=O)[C@]13C(=C2O)C(=O)[C@@H]2[C@@H](O)[C@H]1[C@@H]1[C@H](O)[C@H]3C(=O)C3=C(O)c4c(O)cc(C)c(O)c4C(=O)[C@]312	-7.5	.	47.4*	.	.	.
Cn1c(=O)c2c(nc(N/N=C/c3ccncc3)n2Cc2ccccc2)n(C)c1=O	-7.4	-29.2*	5.6	7.2	2.7	-2.5
CC(C)(C)C(=O)Nc1ccc(C(=O)Nc2cccc(Oc3ccc(C(=O)O)c(C(=O)O)c3)c2)cc1	.	21.1	-12.2	18.7	5.7	-7.6
CN(C)C(=O)c1cccc(-c2ccc3c(c2)[C@H]2[C@H](CCN2C(=O)C2CC2)[C@@H](CO)N3)c1	8.0	-0.1	12.7	10.5	1.9	78.3*
O=C(CCOc1ccccc1)N1CCN(S(=O)(=O)c2cccs2)CC1	3.8	.	-4.0	.	.	.
SMILES	PGC1a acetyl inh	rRNA inh HTS	ARNT-TACC3 inh	Casp6 inh	ERAP1 HTS inh	S100A4 inh HTS
CCn1c(SC)nnc1-c1nn(-c2ccccc2)ccc1=O	.	14.2	2.6	-1.9	103.1*	-2.2
O=C(OCc1ccccc1)c1ccc(NCc2cc(O)ccc2O)cc1	7.8	-36.4*	2.8	-1.0	-2.3	-1.7
CSc1cccc(NC(=O)C2CCN(S(=O)(=O)c3ccc4c(c3)NC(=O)CO4)CC2)c1	-7.2	-4.1	0.8	2.4	-6.5	85.8*
O=C(Nc1cc(F)ccc1F)N1C[C@@H]2[C@H](c3ccccc31)[C@H](CO)N2Cc1ccncc1	-2.2	-43.3*	10.2	2.0	-1.9	-0.3
O=S(=O)(O)c1cc(Cl)cc(N=Nc2ccc(O)cc2O)c1O	.	-45.4	63.2*	76.8*	12.2	12.6
Cc1ccc(N2CC(C(=O)N3CCN(c4ccccn4)CC3)CC2=O)cc1 (stereo not drawn)	-0.8	0.4	-2.1	13.8	0.5	17.2
CC(C)NC(=O)N(C)C[C@@H]1Oc2c(NC(=O)c3nc4ccccc4s3)cccc2C(=O)N([C@@H](C)CO)C[C@@H]1C	-1.8	-2.0	2.0	0.2	0.3	-0.6
C/C=C/c1ccc([C@@H]2[C@H]3CN(S(=O)(=O)c4ccc(F)cc4)CCCCN3[C@H]2CO)cc1	-4.8	9.4	-0.2	0.7	1.3	-24.4
CCN1C(C#N)=C(C#N)N=C(C)CC1(C)C	109.3*	12.0	2.7	-3.9	4.4	-7.7
COc1ccc(NC(=O)Nc2cccc3c2O[C@H](CN(C)S(=O)(=O)c2ccc(OC)cc2)[C@H](C)CN([C@H](C)CO)C3=O)cc1	-6.1	-7.5	-2.4	-4.5	0.9	-8.4
C[C@@H]1CN([C@@H](C)CO)S(=O)(=O)c2ccc(C3=CCCC3)cc2O[C@H]1CN(C)S(=O)(=O)c1ccc(F)cc1	-15.3	0.9	7.5	1.6	-4.5	2.0
Nc1c(C(=O)NCC2CCCO2)sc2nc3c(c(-c4ccco4)c12)CC/C3=C\c1ccco1 (stereo not drawn)	-7.5	-4.2	-1.6	41.7*	2.0	-0.7
CCOC(=O)c1cnc(-n2[nH]c(C)c(Cc3ccccc3)c2=O)[nH]c1=O	-4.5	-42.9	74.9*	33.6	4.0	-1.9
COc1ccccc1NC(=O)N1C[C@H]2[C@@H](c3ccccc31)[C@H](CO)N2C(C)=O	5.1	-0.4	-3.3	-1.1	2.2	-6.5
O=C(CNC(=S)NC(=O)c1cccc([N+](=O)[O-])c1)c1ccccc1	.	-9.3	.	4.3	5.7	-1.4
CCC(=O)N(CC)C1=C(O)c2ccccc2C(=O)C1=O	17.5	2.1	23.5	40.0*	5.1	-6.2
O=C(Cc1ccccc1)NC(NC(=O)Cc1ccccc1)c1cccc([N+](=O)[O-])c1	.	4.3	0.6	1.7	-2.8	-4.2
C[C@@H]1CN([C@@H](C)CO)C(=O)Cc2cc(N(C)C)ccc2O[C@H]1CN(C)Cc1ccc(Oc2ccccc2)cc1	-16.5	-50.8	.	.	.	.
Cc1ccc2nc(Cl)c(/C=N/Nc3nc(C)cc(C)n3)c(=O)n2c1	10.3	9.4	46.4*	0.7	0.5	-9.3
CC(C)Cc1nnc(NC(=O)c2ccc(N3CCCC3=O)cc2)s1	-3.5	5.2	-23.8	-4.9	-2.6	-1.8
O=C(O)CC(C(=O)O)N1C(=O)/C(=C/C=C/c2ccco2)SC1=S (stereo not drawn)	-2.6	16.8	-0.7	80.6*	25.8	-20.4
Cc1cc(=O)oc2c3c(cc(OCC(=O)NC(Cc4ccc(Cl)cc4)C(=O)O)c12)OC(C)(C)CC3 (stereo not drawn)	4.8	-38.5*	-5.0	-0.3	0.1	-2.1
